ChEMBL document CHEMBL1770142, “Improvement of the synthesis and pharmacokinetic properties of chromenotriazolopyrimidine MDM2-p53 protein-protein inhibitors” (Bioorg Med Chem Lett, 2011)
≈ marks a conversion by molar mass, not a printed value.

What was measured:
[1] = Solubility of the compound in phosphate buffer saline; format: physicochemical
[2] = Mean residence time in rat at 0.5 mg/kg, iv; format: ADME, organism-based; set-up: dose 0.5 mg/kg, route intravenous; conditions: in vivo
In short: (§1)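 Rat PK: intravenous 0.5 mg/kg in 100% DMSO; oral 2.0 mg/kg in 0.5% methylcellulose/1% Tween 80/98.5% water. Plasma profiles give MRT, Vdss and CL from the iv arm and F from the oral arm.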

[3] = Volume of distribution at steady state in rat at 0.5 mg/kg, iv; format: ADME, organism-based; set-up: dose 0.5 mg/kg, route intravenous; conditions: in vivo, read-out: Vdss; in short: as §1
[4] = Oral bioavailability in rat at 2 mg/kg; format: ADME, organism-based; conditions: in vivo; in short: as §1
[5] = Mean residence time in rat at 2 mg/kg, iv; format: ADME, organism-based; set-up: dose 2 mg/kg, route intravenous; conditions: in vivo
In short: (§2)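 Rats dosed intravenously at 2.0 mg/kg in DMSO, or orally at 5.0 mg/kg in 2% HPMC, 1% Tween 80, pH 2.2 with HCl. Plasma levels of parent and of the 4/5 conversion products were followed over time. iv parameters and oral bioavailability were taken from these profiles.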

[6] = Volume of distribution at steady state in rat at 2 mg/kg, iv; format: ADME, organism-based; set-up: dose 2 mg/kg, route intravenous; conditions: in vivo, read-out: Vdss; in short: as §2
[7] = Oral bioavailability in rat at 5 mg/kg, po; format: ADME, organism-based; conditions: in vivo; in short: as §2

Row | solubility [1] [µg/mL] | MRT [2] [h] | Vd [3] [L/kg] | bioavailability [4] [%] | MRT [5] [h] | Vd [6] [L/kg] | bioavailability [7] [%] | SMILES
1 | 132 (≈ 222 µM) | 0.46 | 2.6 | 14 |  |  |  | O=C(O)CN1C2=C([C@H](c3ccc(Br)cc3)n3ncnc31)[C@@H](c1ccc(Br)cc1)Oc1ccccc12
2 | < 1 |  |  |  | 2.4 | 9.9 | 23 | CN1C2=C([C@H](c3ccc(Br)cc3)n3ncnc31)[C@@H](c1ccc(Br)cc1)Oc1ccccc12
3 | 6.1 (≈ 9.59 µM) | 4.1 | 1.7 | 54 |  |  |  | O=C(O)CCCCN1C2=C([C@H](c3ccc(Br)cc3)n3ncnc31)[C@@H](c1ccc(Br)cc1)Oc1ccccc12
